Test results as given in ChEMBL document CHEMBL5678802, “Small-molecule p21-activated kinase inhibitor PF-3758309 is a potent inhibitor of oncogenic signaling and tumor growth” (Proc Natl Acad Sci U S A, 2010).
Active and inactive are the calls of the source. The calls are words filed in the database; no cut-off is given here.

What was measured:
[1] = test system: HCT-116; experiment: Downregulation of camptothecin-induced phospho-S474-PAK4 level in human HCT-116 cells at 1 uM preincubated with compound for 15 mins followed by camptothecin stimulation and measured after 20 hrs by Western blot analysis; assay type: functional, cell-based; conditions: time 20.25 hrs
[2] = biological target: Ribosomal protein S6 kinase alpha-1 (Homo sapiens, UniProt Q15418); experiment: Inhibition of human RSK1 in presence of ATP relative to control; conditions: concentration not given here
[3] = test system: HCT-116; experiment: Inhibition of anchorage independent cell growth in human HCT-116 cells incubated for 6 days by Alamar blue reagent based fluorescence plate reader analysis; assay type: functional; conditions: HCT-116, 144 h
[4] = test system: DLD-1; experiment: Antitumor activity against PAK4 -/+ human DLD-1 cells xenografted in nude mouse assessed as tumor growth inhibition at 20 mg/kg, po administered once daily for 9 to 18 days relative to control; assay type: functional; conditions: time 9-18 day, read-out: TGI
In short: (§1)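 Tumor cells were implanted s.c. into the right flank of female nu/nu nude mice aged 6–8 weeks. Animals were randomized into treatment groups once tumors were established (example: day 8 postimplant, about 170 mm3, animals >22 g). Compound in 0.5% methylcellulose was given by oral gavage. Tumors were measured with calipers two to three times per week.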

[5] = biological target: T1, Protein kinase C beta type (Homo sapiens, UniProt P05771); experiment: Inhibition of human PKCbeta-II in presence of ATP by cellular assay
[6] = biological target: Tyrosine-protein kinase Fgr (Homo sapiens, UniProt P09769); experiment: Inhibition of human FGR in presence of ATP by cellular assay
[7] = biological target: Proto-oncogene tyrosine-protein kinase Src (Homo sapiens, UniProt P12931); experiment: Inhibition of human SRC in presence of ATP by cellular assay
[8] = test system: SU.86.86; experiment: Antiproliferative activity against human SU-86-86 cells assessed as inhibition of cell proliferation incubated for 3 days by CellTiter-Glo Luminescent Cell Viability Assay; assay type: functional, cell-based; conditions: SU.86.86, 72 h
In short: (§2)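 Cells of each line were plated in 384-well plates on day 1 and exposed to compound from day 2 for 3 days. On day 5 all medium was aspirated. Viable cell number was read by CellTiter-Glo luminescence, which quantifies cellular ATP.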

[9] = In vivo inhibition of PAK4 in nude mouse xenografted with human HCT-116 cells assessed as reduction in phosphorylated GEF-H1 level at 1.1 to 3.3 mg/kg, sc administered for 6 days by ELISA relative to control; assay type: functional; set-up: scale not given: the % may be the effect or the level left; conditions: dose 1.1-3.3 mg/kg, time 6 day
[10] = test system: HCT-116; experiment: Antitumor activity against human HCT-116 cells xenografted in nude mouse assessed as reduction in MEK1 phosphorylation at S221 residue at 15 to 150 mg/kg/day administered via pump for 18 hrs by Reverse-Phase protein array analysis; assay type: functional, organism-based; conditions: dose 15-150 mg/kg/day
[11] = test system: MDA-MB-415; experiment: Antiproliferative activity against human MDA-MB-415 cells assessed as inhibition of cell proliferation incubated for 3 days by CellTiter-Glo Luminescent Cell Viability Assay; assay type: functional, cell-based; conditions: MDA-MB-415, 72 h
In short: (§3)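 Cancer cell lines seeded in 384-well plates on day 1; compound added on day 2 and left for 3 days. On day 5 all medium was aspirated, and viable cells were quantified by CellTiter-Glo luminescence, which measures cellular ATP. Dose-dependent effects on proliferation were determined.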

[12] = test system: SW1990; experiment: Antiproliferative activity against human SW1990 cells assessed as inhibition of cell proliferation incubated for 3 days by CellTiter-Glo Luminescent Cell Viability Assay; assay type: functional, cell-based; conditions: SW1990, 72 h; in short: as §2
[13] = test system: HPAF-II; experiment: Antiproliferative activity against human HPAF-II cells assessed as inhibition of cell proliferation incubated for 3 days by CellTiter-Glo Luminescent Cell Viability Assay; assay type: functional, cell-based; conditions: 72 h; in short: as §3
[14] = test system: HCT-116; experiment: Downregulation of camptothecin-induced p21 waf1/cip1 level in human HCT-116 cells at 1 uM preincubated with compound for 15 mins followed by camptothecin stimulation and measured after 20 hrs by Western blot analysis; assay type: functional, cell-based; conditions: time 20.25 hrs
[15] = test system: CFPAC-1; experiment: Antiproliferative activity against human CFPAC-1 cells assessed as inhibition of cell proliferation incubated for 3 days by CellTiter-Glo Luminescent Cell Viability Assay; assay type: functional, cell-based; conditions: CFPAC-1, 72 h; in short: as §3
[16] = biological target: Serine/threonine-protein kinase Chk2 (Homo sapiens, UniProt O96017); experiment: Inhibition of human CHK2 in presence of ATP relative to control; conditions: concentration not given here
[17] = test system: NCI-H1650; experiment: Inhibition of anchorage independent cell growth in human NCI-H1650 cells incubated for 6 days by Alamar blue reagent based fluorescence plate reader analysis; assay type: functional; conditions: NCI-H1650, 144 h
[18] = test system: NCI-H1573; experiment: Inhibition of anchorage independent cell growth in human NCI-H1573 cells incubated for 6 days by Alamar blue reagent based fluorescence plate reader analysis; assay type: functional; conditions: NCI-H1573, 144 h
[19] = test system: COLO 205; experiment: Antiproliferative activity against human COLO 205 cells assessed as inhibition of cell proliferation incubated for 3 days by CellTiter-Glo Luminescent Cell Viability Assay; assay type: functional, cell-based; conditions: COLO 205, 72 h; in short: as §3
[20] = biological target: Ribosomal protein S6 kinase alpha-2 (Homo sapiens, UniProt Q15349); experiment: Inhibition of human RSK3 in presence of ATP by cellular assay
[21] = test system: NCI-H82; experiment: Antiproliferative activity against human NCI-H82 cells assessed as inhibition of cell proliferation incubated for 3 days by CellTiter-Glo Luminescent Cell Viability Assay; assay type: functional, cell-based; conditions: NCI-H82, 72 h; in short: as §2
[22] = test system: ZR-75-1; experiment: Antiproliferative activity against human ZR-75-1 cells assessed as inhibition of cell proliferation incubated for 3 days by CellTiter-Glo Luminescent Cell Viability Assay; assay type: functional, cell-based; conditions: ZR-75-1, 72 h; in short: as §2
[23] = test system: GTL 16 cell line; experiment: Antitumor activity against human GTL-16 cell line xenografted in nude mouse assessed as tumor growth inhibition at 10 mg/kg, po administered once daily for 9 to 18 days relative to control; assay type: functional; conditions: time 9-18 day, read-out: TGI; in short: as §1
[24] = Inhibition of YFP/YFP variant coding sequence fused ARF1/gamma-COP (unknown origin) expressed in HEK293 cells incubated for 8 to 24 hrs by fluorescence based analysis; assay type: cell-based, Homo sapiens
[25] = test system: CAPAN-1; experiment: Antiproliferative activity against human CAPAN-1 cells assessed as inhibition of cell proliferation incubated for 3 days by CellTiter-Glo Luminescent Cell Viability Assay; assay type: functional, cell-based; conditions: CAPAN-1, 72 h; in short: as §3
[26] = test system: NCI-H1437; experiment: Inhibition of anchorage independent cell growth in human NCI-H1437 cells incubated for 6 days by Alamar blue reagent based fluorescence plate reader analysis; assay type: functional; conditions: NCI-H1437, 144 h
[27] = biological target: T1, Protein kinase C beta type; experiment: Inhibition of human PKCbeta-II in presence of ATP
[28] = test system: PSN1; experiment: Antiproliferative activity against human PSN1 cells assessed as inhibition of cell proliferation incubated for 3 days by CellTiter-Glo Luminescent Cell Viability Assay; assay type: functional, cell-based; conditions: PSN1, 72 h; in short: as §2
[29] = test system: HCT-116; experiment: Induction of cell cycle arrest in human HCT-116 cells assessed as accumulation of cells at S phase at 100 nM measured after 48 hrs by fluorescence activated cell sorter analysis (reference value: 26.15%); assay type: functional
[30] = Cytotoxicity against primary hepatocyte (unknown origin) assessed as inhibition of cell proliferation incubated for 3 days by CellTiter-Glo Luminescent Cell Viability Assay; assay type: toxicity, cell-based; conditions: primary hepatocytes
[31] = test system: HCT-116; experiment: Antitumor activity against human HCT-116 cells xenografted in nude mouse assessed as unbound drug concentration for inhibition of tumor growth at 0.12 to 3.3 mg/kg administered via pump for 9 days; assay type: functional; conditions: dose 0.12-3.3 mg/kg; time 9 day

T1 sequence (P05771 whole entry): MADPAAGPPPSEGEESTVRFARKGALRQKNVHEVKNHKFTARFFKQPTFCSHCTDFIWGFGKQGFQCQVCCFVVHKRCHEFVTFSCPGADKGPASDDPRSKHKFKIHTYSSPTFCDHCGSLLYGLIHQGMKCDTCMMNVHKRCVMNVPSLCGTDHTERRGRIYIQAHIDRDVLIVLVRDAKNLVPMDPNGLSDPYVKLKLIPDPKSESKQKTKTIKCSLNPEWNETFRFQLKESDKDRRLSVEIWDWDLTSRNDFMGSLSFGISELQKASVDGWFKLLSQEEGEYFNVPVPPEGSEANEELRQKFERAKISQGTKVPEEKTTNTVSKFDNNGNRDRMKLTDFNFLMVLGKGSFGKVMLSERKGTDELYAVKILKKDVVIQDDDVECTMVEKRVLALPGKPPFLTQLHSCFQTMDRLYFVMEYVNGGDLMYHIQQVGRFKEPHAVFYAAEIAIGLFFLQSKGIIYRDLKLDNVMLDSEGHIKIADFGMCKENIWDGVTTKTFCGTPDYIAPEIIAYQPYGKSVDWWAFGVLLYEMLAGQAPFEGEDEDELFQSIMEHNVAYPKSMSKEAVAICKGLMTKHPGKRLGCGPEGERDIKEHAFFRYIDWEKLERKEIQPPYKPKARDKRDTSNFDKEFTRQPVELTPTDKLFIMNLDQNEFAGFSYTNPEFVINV
Sequence of Proto-oncogene tyrosine-protein kinase Src (P12931 2-536 limits assumed): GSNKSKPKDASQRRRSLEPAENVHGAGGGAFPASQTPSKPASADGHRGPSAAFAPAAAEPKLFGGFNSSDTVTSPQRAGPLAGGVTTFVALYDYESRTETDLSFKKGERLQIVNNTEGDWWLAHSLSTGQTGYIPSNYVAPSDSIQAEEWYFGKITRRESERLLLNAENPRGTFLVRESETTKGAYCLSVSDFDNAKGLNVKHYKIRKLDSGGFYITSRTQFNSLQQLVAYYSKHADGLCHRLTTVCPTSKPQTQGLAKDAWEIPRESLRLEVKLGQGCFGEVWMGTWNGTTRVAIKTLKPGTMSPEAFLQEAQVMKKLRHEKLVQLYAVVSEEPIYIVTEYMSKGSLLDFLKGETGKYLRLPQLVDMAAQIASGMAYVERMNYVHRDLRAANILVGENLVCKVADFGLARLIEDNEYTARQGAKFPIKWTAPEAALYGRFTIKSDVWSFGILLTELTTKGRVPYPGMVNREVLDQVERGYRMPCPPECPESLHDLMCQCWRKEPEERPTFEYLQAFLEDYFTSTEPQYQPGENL
Sequence of Tyrosine-protein kinase Fgr (P09769 whole entry): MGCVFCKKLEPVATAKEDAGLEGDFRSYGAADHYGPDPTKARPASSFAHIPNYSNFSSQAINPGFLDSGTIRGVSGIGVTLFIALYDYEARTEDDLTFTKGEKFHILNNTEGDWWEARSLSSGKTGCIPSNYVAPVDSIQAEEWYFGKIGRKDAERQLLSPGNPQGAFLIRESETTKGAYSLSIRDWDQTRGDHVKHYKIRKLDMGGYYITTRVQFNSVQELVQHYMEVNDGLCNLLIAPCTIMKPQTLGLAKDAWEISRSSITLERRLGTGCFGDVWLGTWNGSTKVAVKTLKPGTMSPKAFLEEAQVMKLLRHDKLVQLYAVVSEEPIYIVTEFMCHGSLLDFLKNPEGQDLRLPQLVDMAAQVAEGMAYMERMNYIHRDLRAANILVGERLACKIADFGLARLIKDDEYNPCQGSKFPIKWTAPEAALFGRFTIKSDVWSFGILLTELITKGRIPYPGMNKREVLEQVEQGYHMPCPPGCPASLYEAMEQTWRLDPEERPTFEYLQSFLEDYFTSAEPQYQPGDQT
Sequence of Ribosomal protein S6 kinase alpha-1 (Q15418 whole entry): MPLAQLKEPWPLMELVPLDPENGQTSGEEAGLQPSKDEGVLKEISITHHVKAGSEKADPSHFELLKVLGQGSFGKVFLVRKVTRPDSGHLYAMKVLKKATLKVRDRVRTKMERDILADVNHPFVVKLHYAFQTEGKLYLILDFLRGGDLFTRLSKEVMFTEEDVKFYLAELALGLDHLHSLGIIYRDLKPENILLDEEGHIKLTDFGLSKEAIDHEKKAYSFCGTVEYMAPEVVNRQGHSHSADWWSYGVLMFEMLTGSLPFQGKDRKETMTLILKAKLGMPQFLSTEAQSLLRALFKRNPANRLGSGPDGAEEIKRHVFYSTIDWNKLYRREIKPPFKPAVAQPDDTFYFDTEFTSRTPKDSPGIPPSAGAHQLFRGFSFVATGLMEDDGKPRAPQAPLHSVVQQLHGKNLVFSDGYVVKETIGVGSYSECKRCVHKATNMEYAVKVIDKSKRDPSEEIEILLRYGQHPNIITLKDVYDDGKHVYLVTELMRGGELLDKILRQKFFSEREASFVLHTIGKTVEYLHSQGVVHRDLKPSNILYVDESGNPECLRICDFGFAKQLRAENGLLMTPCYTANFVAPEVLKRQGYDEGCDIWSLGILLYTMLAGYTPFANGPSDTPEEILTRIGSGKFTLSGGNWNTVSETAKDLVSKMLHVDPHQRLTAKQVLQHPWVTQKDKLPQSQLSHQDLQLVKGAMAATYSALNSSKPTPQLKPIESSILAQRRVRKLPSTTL
Sequence of Ribosomal protein S6 kinase alpha-2 (Q15349 whole entry): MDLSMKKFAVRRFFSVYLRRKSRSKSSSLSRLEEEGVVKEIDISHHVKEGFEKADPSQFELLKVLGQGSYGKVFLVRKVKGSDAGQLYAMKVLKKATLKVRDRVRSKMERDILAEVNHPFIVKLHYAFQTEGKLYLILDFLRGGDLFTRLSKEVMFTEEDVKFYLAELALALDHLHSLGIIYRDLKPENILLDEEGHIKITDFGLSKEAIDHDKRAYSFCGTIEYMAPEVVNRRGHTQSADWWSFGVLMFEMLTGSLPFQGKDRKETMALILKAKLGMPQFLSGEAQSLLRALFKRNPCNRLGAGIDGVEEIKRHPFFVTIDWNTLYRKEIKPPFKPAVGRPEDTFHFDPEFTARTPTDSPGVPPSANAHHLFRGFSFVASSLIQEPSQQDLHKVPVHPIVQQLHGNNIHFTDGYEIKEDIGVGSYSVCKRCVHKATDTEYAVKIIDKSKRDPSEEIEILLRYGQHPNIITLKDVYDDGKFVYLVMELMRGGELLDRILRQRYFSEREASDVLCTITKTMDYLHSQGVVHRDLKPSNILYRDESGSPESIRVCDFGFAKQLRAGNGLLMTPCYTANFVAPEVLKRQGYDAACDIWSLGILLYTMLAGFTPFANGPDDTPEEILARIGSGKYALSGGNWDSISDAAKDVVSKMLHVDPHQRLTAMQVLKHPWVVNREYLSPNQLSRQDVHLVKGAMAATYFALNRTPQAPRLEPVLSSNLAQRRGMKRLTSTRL
Sequence of Serine/threonine-protein kinase Chk2 (O96017 whole entry): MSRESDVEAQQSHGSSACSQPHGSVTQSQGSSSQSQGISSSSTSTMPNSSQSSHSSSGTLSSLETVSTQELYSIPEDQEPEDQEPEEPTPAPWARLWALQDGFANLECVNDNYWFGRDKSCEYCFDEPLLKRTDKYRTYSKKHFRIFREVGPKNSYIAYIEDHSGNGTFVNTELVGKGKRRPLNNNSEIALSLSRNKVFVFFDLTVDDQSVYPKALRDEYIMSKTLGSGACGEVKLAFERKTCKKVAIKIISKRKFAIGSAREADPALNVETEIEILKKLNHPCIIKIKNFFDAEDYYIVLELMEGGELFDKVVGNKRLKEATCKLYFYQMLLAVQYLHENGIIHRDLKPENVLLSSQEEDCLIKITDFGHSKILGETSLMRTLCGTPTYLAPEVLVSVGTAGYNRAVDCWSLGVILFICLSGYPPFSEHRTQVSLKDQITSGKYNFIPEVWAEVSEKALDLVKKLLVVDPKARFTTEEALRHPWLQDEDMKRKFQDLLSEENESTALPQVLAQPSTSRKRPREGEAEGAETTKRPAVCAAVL

Structure (SMILES): Cc1nc(Nc2n[nH]c3c2CN(C(=O)N[C@H](CN(C)C)c2ccccc2)C3(C)C)c2sccc2n1 [PF-03758309]
- Activity [1]: Active
- inhibition [2]: 101%
- IC50 [3]: 0.00024 µM
- inhibition in vivo at 20 mg/kg [4]: 0%
- IC50 [5]: 1.39 µM
- IC50 [6]: 4.68 µM
- IC50 [7]: 2.21 µM
- IC50 [8]: 0.898 µM
- Activity [9]: 54%
- Activity [10]: Active
- IC50 [11]: 0.036 µM
- IC50 [12]: 0.127 µM
- IC50 [13]: 0.517 µM
- Activity [14]: Active
- IC50 [15]: 1.32 µM
- inhibition [16]: 103%
- IC50 [17]: 0.00557 µM
- IC50 [18]: 0.00237 µM
- IC50 [19]: 0.0028 µM
- IC50 [20]: 1.96 µM
- IC50 [21]: 0.0021 µM
- IC50 [22]: 0.00049 µM
- inhibition in vivo at 10 mg/kg [23]: 0%
- IC50 [24]: 0.0079 µM
- IC50 [25]: 1.1 µM
- IC50 [26]: 0.0048 µM
- IC50 [27]: 0.156 µM
- IC50 [28]: 0.034 µM
- Activity [29]: 14.37%
- IC50 at 3 days [30]: > 1 µM
- fIC50 [31]: 0.4 nM
